# Source: PubChem BioAssay
# TRPC4 act: TRPC4 (mouse) channel activation | Q9QUQ5 | HEK293 TRPC4beta/mu-opioid, Fluo4 calcium fluorescence; hits give high values | B-score at 10 µM | actives 0.49% (n = 310,000) | AID 2237;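 active = B-score above 5 SD of library B-scores, and initial fluorescence ratio not above library mean plus 5 SD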;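 also: positive B-score marks a calcium rise read as TRPC4 activation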
#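 Incubation: 45 min room-temperature Fluo4 loading, 110 s read / System: HEK293 cells stably co-expressing mouse TRPC4beta and mu-opioid receptor / Signal: Fluo4 fluorescence, kinetic / Control set: buffer (low) and maximal DAMGO (high) / Measure: integrated baseline-normalised fluorescence ratio, converted to per-well B score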
# TRPC4 PAM: allosterically enhances the mouse TRPC4 cation channel | B-score at 10 µM | HEK293 TRPC4beta/mu-opioid, DAMGO EC20, Fluo-4 Ca2+ flux; hits give high values | AID 2227 | Q9QUQ5 | actives 0.42% (n = 310,000);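 active = B-score of calcium response area above 5 SD of library B-scores, with initial fluorescence ratio within 5 SD of library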;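 also: B-score of integrated fluorescence ratio over time as area under calcium response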
# TRPC4 block: inhibitors of mouse TRPC4 channel; B-score at 10 µM; actives 0.39% (n = 300,000); Q9QUQ5; HEK293 TRPC4beta/mu-opioid, DAMGO-evoked Fluo4 calcium flux; hits give low values;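 active = B-score over 3 SD under the library average, no early fluorescence shift, positive overall ratio signal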
#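 Assay system: TRPC4beta/mu-opioid receptor HEK293 cell line; compound dosing: single concentration per test compound; detection: Fluo4 Ca2+ flux fluorescence; evaluation: per-well B score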
# TRPC6 inhibitor: mouse TRPC6 channel inhibition. HEK293-TRPC6, membrane potential dye, ACh-evoked depolarization; hits give low values. Q61143. B-score at 10 µM. actives 1.1% (n = 310,000);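 active = B-score under library mean minus 3 SD, initial fluorescence not abnormally high, positive integrated signal ratio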;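 also: B-score derived from integrated fluorescence ratio over the kinetic read; more negative B-score means stronger inhibition of depolarization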
# Target sequence (Q61143 whole entry, looked up): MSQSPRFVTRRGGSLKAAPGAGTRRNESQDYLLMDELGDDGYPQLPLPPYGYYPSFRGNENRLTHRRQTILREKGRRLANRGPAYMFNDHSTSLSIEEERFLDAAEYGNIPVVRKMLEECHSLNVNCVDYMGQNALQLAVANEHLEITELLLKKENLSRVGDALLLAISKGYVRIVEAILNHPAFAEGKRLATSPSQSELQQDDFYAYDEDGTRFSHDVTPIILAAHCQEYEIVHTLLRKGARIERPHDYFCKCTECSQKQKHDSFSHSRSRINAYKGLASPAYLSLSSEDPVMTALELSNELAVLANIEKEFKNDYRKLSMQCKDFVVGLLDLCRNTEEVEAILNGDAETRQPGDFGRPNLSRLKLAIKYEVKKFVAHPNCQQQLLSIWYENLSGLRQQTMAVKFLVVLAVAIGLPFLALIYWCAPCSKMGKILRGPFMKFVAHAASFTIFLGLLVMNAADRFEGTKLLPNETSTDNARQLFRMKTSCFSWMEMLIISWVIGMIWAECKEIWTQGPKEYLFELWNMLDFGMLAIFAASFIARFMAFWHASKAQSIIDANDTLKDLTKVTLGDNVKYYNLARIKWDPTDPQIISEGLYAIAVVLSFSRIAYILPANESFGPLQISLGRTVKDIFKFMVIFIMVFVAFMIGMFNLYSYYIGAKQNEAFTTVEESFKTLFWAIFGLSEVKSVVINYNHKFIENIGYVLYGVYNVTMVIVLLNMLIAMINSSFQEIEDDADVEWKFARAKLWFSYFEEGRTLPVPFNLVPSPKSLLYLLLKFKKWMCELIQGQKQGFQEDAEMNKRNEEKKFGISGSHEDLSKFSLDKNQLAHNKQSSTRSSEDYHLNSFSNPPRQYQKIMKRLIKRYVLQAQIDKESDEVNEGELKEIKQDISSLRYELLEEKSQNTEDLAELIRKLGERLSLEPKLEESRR
# TRPC6 activator: activators of mouse TRPC6 channel; B-score at 10 µM; HEK293-TRPC6 membrane potential dye fluorescence; hits give high values; Q61143; actives 0.13% (n = 310,000);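 active = B-score of the integrated fluorescence ratio above library mean plus 3 SD, and starting fluorescence ratio within library mean plus 5 SD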;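 also: higher score means more depolarization so channel activation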
# Active calls of the source: *; i = inactive. An excerpt weighted towards active compounds, which were near 2.3% of everything screened.
SMILES,TRPC4 act,TRPC4 PAM,TRPC4 block,TRPC6 inhibitor,TRPC6 activator
Cc1ccccc1-c1nn(-c2ccc(F)cc2F)cc1CNCC(C)O (stereo not given),i,i,i,i,i
CCCN1CCN(C(=O)Cn2c(=O)oc3cc(S(=O)(=O)NCc4ccccc4)ccc32)CC1,104*,i,i,i,i
CC(C)(C)C1CCc2c(sc(NC(=O)C3CC=CCC3C(=O)O)c2C#N)C1 (stereo not given),i,i,-6*,i,i
COc1cccc(CN2CCN(C3CCN(c4ccccc4F)CC3)CC2CCO)c1 (stereo not given),i,i,-5*,i,i
Fc1cccc(Nc2c3c(nc4ccccc24)CCC3)c1,i,i,-7*,i,i
CCn1c2ccccc2c2cc(NC(=O)CN3CCCC3)ccc21,i,28*,i,i,i
C/C(CC(=O)N(C(C)C)C(C)C)=N\NC(=O)COc1ccc(Br)cc1Br,i,i,i,i,i
Cc1cc(C)c(S(=O)(=O)NCC(=O)NCc2cc(=O)n(C)c(=O)n2C)c(C)c1,i,i,i,i,i
CC(C)Cc1cc(CNC(=O)C2CCC(=O)N(Cc3cccc(C(F)(F)F)c3)C2)on1 (stereo not given),i,i,i,i,i
COc1ccc(CCN(C)C(=O)c2cc(S(=O)(=O)N3CCCCC3)ccc2Cl)cc1OC,i,i,-7*,i,i
O=C(O)c1ccc2c(c1)C1C=CCC1C(c1cc3c(cc1Br)OCO3)N2 (stereo not given),i,i,-7*,i,i
COC(=O)c1sc(-c2ccc(C(C)(C)C)cc2)cc1NC(=O)c1ccccc1C(=O)O,i,12*,i,i,i
CCCCNCc1cc(Cl)c(OCCC)c(OCC)c1,i,i,-7*,i,i
COc1ccc(OCC(=O)N2c3ccc(C)cc3C3CN(C)CCC32)cc1 (stereo not given),i,i,i,i,i
Cc1ccc2[nH]c(C(=O)O)c(-c3ccccc3)c2c1,i,i,i,i,i
CCN1CCC(NC(=O)Nc2ccc(F)cc2)CC1,i,i,i,i,i
COc1ccc(C(CNC(=O)c2oc3c(Cl)cccc3c2C)N2CCCC2)cc1 (stereo not given),i,i,i,i,i
CCOC(=O)c1ccc(COc2ccc(C(C)C)cc2)o1,i,i,i,i,i
O=C(Nc1cccc(Cl)c1)c1ccc(-n2cncn2)c([N+](=O)[O-])c1,i,i,i,-5.5*,i
CN1C(=O)c2ccccc2Sc2ccc(C(=O)O)cc21,i,i,i,i,i
COc1cc(CN2CCCC(C(=O)c3ccccc3SC)C2)cc(OC)c1 (stereo not given),i,i,-6*,i,i
COc1ccc(CCNC(=O)Cc2ccc(OCc3ccccc3)c(OC)c2[N+](=O)[O-])cc1OCc1ccccc1,i,i,i,i,i
CN1CCCN(Cc2cccc3ccccc23)CC1,i,23*,i,i,i
O=C(c1cccc(Cl)c1)N1CCC(=O)N(C(COCc2cccc(Cl)c2)Cc2ccccc2)CC1 (stereo not given),i,i,i,i,i
O=C(N/N=C/c1ccccc1F)c1ccccc1OCc1ccccc1,i,i,i,i,i
O=C(Nc1ccccc1)C1=C[C@@H](C2CCCCC2)C[C@@H](OCc2ccc(CO)cc2)O1,i,i,i,i,i
COc1ccc(C(=O)c2c(-c3ccsc3)oc3ccc(-c4ccc(OC)cc4)cc23)cc1,i,i,i,i,i
COc1cc(C(C(=O)NC2CCCCC2)N(Cc2ccco2)C(=O)c2cnccn2)cc(OC)c1OC (stereo not given),i,i,i,i,i
CN1CCc2c(C#N)c(N3CCCCC3)nc(NCc3ccccc3)c2C1,i,13*,i,i,i
